This is an account of results in ChEMBL document CHEMBL1641392, “Triterpenes from Garcia parviflora. Cytotoxic evaluation of natural and semisynthetic friedelanes” (J Nat Prod, 2010).

Molecules are shown by their SMILES. pIC50: −log10 of the molar value.

Holding throughout (type): functional, cell-based
In one test the test system is PC-3. Kind of test: Cytotoxicity against human PC3 cells after 48 hrs by sulforhodamine B assay. In short, it runs like this:
(§1)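 Cells (NCI source) in RPMI-1640 with 10% FBS and antibiotics, 37 °C, 5% CO2. Seeded at 5 × 10^4 cells/mL (K562, MCF-7), 7.5 × 10^4 (U251, PC-3, SKLU-1), or 10 × 10^4 (HCT-15). After 24 h, DMSO-dissolved compounds added for 48 h. Fixed with cold TCA, stained with 0.4% SRB, Tris-extracted, read at 515 nm. IC50 from linear regression of dose-response curves.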
(The SRB assay estimates cell density from bound dye.)

The test system of the next test is SK-LU-1. Briefly: Cytotoxicity against human SK-LU-1 cells after 48 hrs by sulforhodamine B assay. In short, it runs like this: as §1
For a further test, the system named is K562. Kind of test: Cytotoxicity against human K562 cells after 48 hrs by sulforhodamine B assay. In short, it runs like this: as §1
The test system of the next test is MCF7. Briefly: Cytotoxicity against human MCF7 cells after 48 hrs by sulforhodamine B assay. In a few lines: as §1
A further test has as its system HCT-15. Briefly: Cytotoxicity against human HCT15 cells after 48 hrs by sulforhodamine B assay. The settings on record: HCT-15, 48 h. In short, it runs like this:
as §1

The test system of a further test is U-251. Briefly: Cytotoxicity against human U251 cells after 48 hrs by sulforhodamine B assay. Particulars: U-251, 48 h. In a few lines: as §1

As a reminder, the pIC50 is the IC50 on a negative log10 scale, so that one unit is a factor of ten. A lower pIC50 goes with a large IC50. For the molecule `CC1(C)CC[C@]2(C)CC[C@]3(C)[C@H]4CC[C@@]5(C)[C@@H](C=CC(=O)[C@@]5(C)O)[C@]4(C)CC[C@@]3(C)[C@@H]2C1`, the Activity result in the test on PC-3, in the test on SK-LU-1, with K562 and with MCF7 was “Not toxic” each time. Further, the pIC50 in the test on HCT-15 was 4.38.
For `C[C@H]1C(=O)C=C[C@@H]2[C@]1(C)CC[C@H]1[C@@]2(C)CC[C@@]2(C)[C@@H]3CC(C)(C)CC[C@]3(C)CC[C@]12C`, the Activity entry with PC-3, in the test with SK-LU-1, in the test on K562 and with MCF7 was “Not toxic” in each case.
In the case of `C[C@H]1C(=O)C[C@@H](O)[C@@H]2[C@]1(C)CC[C@H]1[C@@]2(C)CC[C@@]2(C)[C@@H]3CC(C)(C)CC[C@]3(C)CC[C@]12C`, the Activity result in the test with PC-3, in the test on SK-LU-1, with K562 and in the test with MCF7 was “Not toxic” in each case.
Take `C[C@H]1/C(=N/O)C[C@@H](O)[C@@H]2[C@]1(C)CC[C@H]1[C@@]2(C)CC[C@@]2(C)[C@@H]3CC(C)(C)CC[C@]3(C)CC[C@]12C`: the Activity entry with PC-3, in the test with SK-LU-1, in the test on K562 and in the test with MCF7 was “Not toxic” in each case.
For the molecule `CC1(C)CC[C@]2(C)CC[C@]3(C)[C@H]4CC[C@@]5(C)[C@@H](CC[C@H](O)[C@@H]5C(=O)O)[C@]4(C)CC[C@@]3(C)[C@@H]2C1`, the Activity result in the test on PC-3, with SK-LU-1, in the test on K562 and in the test on MCF7 was “Not toxic” in each case.
With `CC(=O)O[C@H]1C[C@@H](O)[C@@H]2[C@](C)(CC[C@H]3[C@@]2(C)CC[C@@]2(C)[C@@H]4CC(C)(C)CC[C@]4(C)CC[C@]32C)[C@H]1C`, the Activity entry with PC-3, with SK-LU-1, in the test on K562 and with MCF7 was “Not toxic” in each case.
Take `C[C@H]1C(=O)CC(=O)[C@@H]2[C@]1(C)CC[C@H]1[C@@]2(C)CC[C@@]2(C)[C@@H]3CC(C)(C)CC[C@]3(C)CC[C@]12C`: the Activity result with PC-3, in the test with SK-LU-1, with K562 and in the test with MCF7 was “Not toxic” in each case.
In the case of `C[C@H]1OC(=O)CC[C@@H]2[C@]1(C)CC[C@H]1[C@@]2(C)CC[C@@]2(C)[C@@H]3CC(C)(C)CC[C@]3(C)CC[C@]12C` [FRIEDELIN-3,4-LACTONE], the Activity entry in the test on PC-3, in the test with SK-LU-1, with K562 and in the test on MCF7 was “Not toxic” in each case. Further, in the test with U-251, the pIC50 was 4.77.
For `C[C@H]1OC(=O)C[C@@H](O)[C@@H]2[C@]1(C)CC[C@H]1[C@@]2(C)CC[C@@]2(C)[C@@H]3CC(C)(C)CC[C@]3(C)CC[C@]12C`, the Activity entry in the test on PC-3, in the test on SK-LU-1, with K562 and in the test with MCF7 was “Not toxic” in each case.
With `CC(=O)O[C@H]1CC[C@]2(C)[C@H]3CC[C@]4(C)C(=CC[C@@]5(C(=O)O)CCC(C)(C)C[C@H]54)[C@]3(C)CC[C@H]2C1(C)C` [ACETYL ALEURITOLIC ACID], the Activity entry in the test on PC-3, in the test on SK-LU-1, in the test with K562 and with MCF7 was “Not toxic” throughout. In the test on U-251, this molecule showed a pIC50 of 5.08.
On to `C[C@H]1NC(=O)C[C@@H](O)[C@@H]2[C@]1(C)CC[C@H]1[C@@]2(C)CC[C@@]2(C)[C@@H]3CC(C)(C)CC[C@]3(C)CC[C@]12C`, for which the Activity entry in the test on PC-3, in the test on SK-LU-1, with K562 and with MCF7 was “Not toxic” in each case.
Turning to `C=C[C@@H]1[C@@](C)([C@@H](C)C(=O)O)CC[C@H]2[C@@]1(C)CC[C@@]1(C)[C@@H]3CC(C)(C)CC[C@]3(C)CC[C@]21C`, the Activity result with PC-3, with SK-LU-1, with K562 and in the test on MCF7 was “Not toxic” throughout. For the same molecule, the pIC50 in the test on U-251 was 4.43.
Consider `CC(=O)O[C@H]1C[C@@H](OC(C)=O)[C@@H]2[C@](C)(CC[C@H]3[C@@]2(C)CC[C@@]2(C)[C@@H]4CC(C)(C)CC[C@]4(C)CC[C@]32C)[C@H]1C`, for which the Activity result in the test on PC-3, with SK-LU-1, in the test with K562 and with MCF7 was “Not toxic” each time.
On to `C[C@H]1[C@@H](O)C[C@@H](O)[C@@H]2[C@]1(C)CC[C@H]1[C@@]2(C)CC[C@@]2(C)[C@@H]3CC(C)(C)CC[C@]3(C)CC[C@]12C`, for which the Activity entry in the test on PC-3, in the test on SK-LU-1, in the test on K562 and in the test with MCF7 was “Not toxic” in each case. Also, the pIC50 in the test with U-251 is 4.64.
